Only some compounds are listed: those with a hit (about 2.5% of all), similar ones and a draw of the others.
SENP8 block-1: SENP8 (human) protease inhibition. inhibition, % at 20 µM. recombinant SENP8, Nedd8 substrate fluorescence. 0.64% of 360,000 active. AID 602440. Q96LD8; in the data active = inhibition mostly above about 40%, no sharp cut-off; inactive = mostly below about 27%
SENP7 block: SENP7 protease inhibition. inhibition, % at 5 µM. recombinant SENP7, Z-RLRGG-aminoluciferin luminescence, 40 min. Q9BQF6. 1.5% of 330,000 active;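 active = inhibition above about 50% at the single test dose, limit read from the data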;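 also: plate controls were DMSO with enzyme for no effect and no enzyme buffer wells for full effect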
Target sequence (Q9BQF6 706-1050 limits assumed): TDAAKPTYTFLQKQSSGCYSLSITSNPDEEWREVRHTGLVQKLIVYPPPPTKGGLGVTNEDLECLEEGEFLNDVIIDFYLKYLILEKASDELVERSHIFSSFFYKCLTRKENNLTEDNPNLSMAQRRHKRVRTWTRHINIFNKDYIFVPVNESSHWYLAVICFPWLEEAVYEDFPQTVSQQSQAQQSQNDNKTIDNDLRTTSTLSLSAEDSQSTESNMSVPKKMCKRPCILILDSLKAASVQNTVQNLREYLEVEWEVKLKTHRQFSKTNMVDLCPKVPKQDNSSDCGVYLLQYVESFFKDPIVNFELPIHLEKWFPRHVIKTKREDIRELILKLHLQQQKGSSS
SENP6 block: inhibitors of human SENP6 protease; 1.8% of 330,000 active; Recombinant SENP6 catalytic domain, aminoluciferin luminescence; AID 2599; Q9GZR1; inhibition, % at 10 µM;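 active = inhibition above about 50% at the single tested dose, limit read from the data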;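 also: plate controls were DMSO wells with enzyme for no effect and DMSO wells lacking enzyme for full effect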
SENP1 inh: blocks the human SENP1 SUMO protease catalytic domain | recombinant SENP1 catalytic domain, CyPet-SUMO1-YPet FRET cleavage | inhibition, % at 10 µM | Q9P0U3 | AID 624204 | 0.21% of 360,000 active;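 active = inhibition at least 30% at 10 µM, raw YFP signal under a set limit, fluorescence ratio 0.5 to 1.5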;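 also: 0% = enzyme with DMSO and 100% = no enzyme wells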
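material = recombinant human SENP1 catalytic domain, His6-tagged | quantity = 20 pM enzyme | reagent = 25 nM SUMO1 FRET substrate | compound dosing = 10 µM single point, 0.5% DMSO | timing = 50 min enzyme reaction, room temperature, light-protected | detection = FRET, CFP and YFP emission | control set = no-enzyme low, enzyme-DMSO high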
SENP8 block-2: blocks the human protease SENP8; Q96LD8; purified SENP8, Z-RLRGG-aminoluciferin cleavage, luminescence; inhibition, % at 10 µM; 1.2% of 330,000 active; AID 2540; in the data active = inhibition above about 50%
SENP8 conf: confirmation of human SENP8 protease inhibitors. shares compounds with SENP8 block-1. purified SENP8, Nedd8-AMC/pro-Nedd8 cleavage fluorescence, 30 min. inhibition, % at 25 µM. 15% of 1,400 active. AID 624319; in the data active = inhibition mostly above about 39%, no sharp cut-off; inactive = mostly below about 34%
SENP1 conf: confirmation of human SENP1 SUMO protease inhibitors; AID 651678; shares compounds with SENP1 inh; recombinant SENP1, CyPet-SUMO1-YPet FRET cleavage; inhibition, % at 10 µM; 34% of 520 active; in the data active = inhibition mostly above about 35%, no sharp cut-off; inactive = mostly below about 32%;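 also: 0% = enzyme with DMSO and 100% = no enzyme control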
SENP1 kin conf: SENP1 (human) inhibition, kinetic confirmation. shares compounds with SENP1 inh. inhibition, % at 10 µM. AID 651690. 26% of 520 active. recombinant SENP1, CyPet-SUMO1-YPet FRET kinetic cleavage; in the data active = inhibition mostly above about 32%, no sharp cut-off; inactive = mostly below about 29%;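 also: 0% = DMSO with enzyme and 100% = no enzyme substrate only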
Starred values were filed as active, the others as inactive; nt = no result shown.

SMILES	SENP8 block-1	SENP7 block	SENP6 block	SENP1 inh	SENP8 block-2	SENP1 conf	SENP1 kin conf	others
CCCn1c(SC(C)C(=O)NC2CC2)nnc1-c1ccncc1 (stereo not given)	4.6	5.0	-7.9	-0.2	-5.9	nt	nt
CN(N=Cc1cccc2cccnc12)c1ccc([N+](=O)[O-])cc1[N+](=O)[O-]	41.4*	nt	nt	31.4*	nt	34.5*	22.4	SENP8 conf=10.0
COc1ccc(Nc2cc(C)nc3ncnn23)cc1Cl	7.4	0.9	-3.2	29.2*	8.6	34.6*	20.0
C/C(=N/NC(=O)c1ccc(C(C)(C)C)cc1)c1ccccn1	2.0	16.3	5.4	0.6	1.2	nt	nt
Cc1cc(C(=O)Nc2ccccc2C(=O)O)c(C)o1	-0.2	8.5	22.3	-0.1	7.0	nt	nt
CC(C)(C)N=Cc1c(O)ccc2oc3c(c12)CCCC3	13.7	-4.3	3.8	30.9*	-2.8	3.7	0.1
COc1ccc(OC)c(/C=C2\SC(=S)N(N3CCOCC3)C2=O)c1	29.6	1.1	-25.8	38.5*	-4.0	2.8	0.5
Cc1nc2[nH]onc2c2nccc(=O)c12	-26.9	-2.1	-19.7	51.5*	-10.1	49.9*	48.5*
Nc1nc(N)c2sc3nc(C(F)(F)F)cc(C(F)(F)F)c3c2n1	5.4	7.5	5.3	67.9*	4.3	34.5*	25.2
O=C(NNC(=O)c1cc(-c2cccc(Br)c2)nc2ccccc12)c1csc(N2CCOCC2)n1	-63.6	-4.7	-9.9	3.9	-8.4	nt	nt
Cc1ccc(-c2nc3ncccn3c2Nc2ccc3c(c2)OCCO3)o1	12.7	1.3	4.0	53.1*	-3.7	18.8	13.8
NS(=O)(=O)c1ccc(Nc2nc(-c3ccc(O)cc3O)cs2)cc1	3.9	6.6	-1.6	-1.0	4.0	nt	nt
CSCc1cc(C(=O)NC2CC2)c(N)s1	6.7	nt	nt	-14.4	nt	nt	nt
Cc1cc(F)ccc1NC(=O)C1CSC2(C)CCC(=O)N12 (stereo not given)	11.9	-6.8	2.3	1.6	-8.4	nt	nt
Cc1nc2ccc(NC(=O)[C@H](C)N3C(=O)C4CC=CCC4C3=O)cc2s1 (stereo not given in full)	5.1	-5.9	-8.5	-0.9	8.1	nt	nt
O=C(NCc1ccccc1)C(c1ccco1)N(C(=O)c1csnn1)c1ccccc1 (stereo not given)	-7.3	-3.5	-35.8	0.4	-4.2	nt	nt
Cc1cc(C)n2c(Nc3c(C)cccc3C)c(-c3cccnc3)nc2n1	-42.6	nt	nt	64.0*	nt	38.6*	27.1
COc1ccc(N=Nc2nc3cc(Br)c(Br)cc3n2C)c(OC)c1	10.7	nt	nt	61.0*	nt	31.9	43.6*
C/C(=N/NC(=O)c1ccncc1)c1ccccc1	5.5	6.8	-13.5	0.1	-14.7	nt	nt
Cc1noc(C)c1C(=O)OCC(=O)Nc1ccccc1SCC#N	5.5	-2.4	-7.3	43.5*	-17.5	17.4	13.7
CC(C)c1ccc2nc3sc(C(=O)N4CCc5ccccc5C4)c(N)c3cc2c1	-65.5	4.4	14.2	61.4*	5.2	81.5*	51.0*
Cc1cc(C)c2cc(C#N)c(SCC(=O)Nc3cc(C)on3)nc2c1	-60.7	2.4	-5.8	50.3*	-1.1	-14.4	5.7
Cc1c(-n2cc(C(=O)c3cc(Cl)ccc3O)cc(C#N)c2=O)c(=O)n(-c2ccccc2)n1C	8.0	3.6	-4.0	61.0*	-2.7	53.2*	40.5*
CCn1cc(C(=O)O)c(=O)c2cc(F)c(N/N=C/c3ccccc3[N+](=O)[O-])cc21	14.3	2.3	-6.1	33.5*	-4.2	-4.3	0.0
Brc1ccc(-c2nc3ncccn3c2Nc2ccc3c(c2)OCCO3)o1	-11.1	4.8	-31.6	34.6*	-2.1	9.5	3.4
Cc1ccc2c(C)ccc(O)c2n1	6.8	-7.9	-5.0	-7.6	-6.0	nt	nt
NS(=O)(=O)c1ccc2c(c1)C(=NO)c1cc(S(N)(=O)=O)ccc1-2	-121.5	-0.9	0.5	1.4	-13.8	nt	nt
O=C(CCCCCCC(=O)NCc1ccccc1)NCc1ccccc1	8.6	-1.9	-47.5	-6.1	-0.2	nt	nt

Screening data deposited in PubChem BioAssay by Sanford-Burnham Center for Chemical Genomics.
